In ChEMBL document CHEMBL1158399, “Synthesis, biological evaluation and molecular modeling of oxoisoaporphine and oxoaporphine derivatives as new dual inhibitors of acetylcholinesterase/butyrylcholinesterase” (Eur J Med Chem, 2009):

Experiments:
Acetylcholinesterase [1] = target: T1, Acetylcholinesterase (Electrophorus electricus, UniProt O42275); test: Inhibition of electric eel AChE by Ellman's method
Cholinesterase = Cholinesterase (Equus caballus, UniProt P81908); test: Inhibition of equine serum BuChE by Ellman's method
Chain of Cholinesterase (P81908 whole entry): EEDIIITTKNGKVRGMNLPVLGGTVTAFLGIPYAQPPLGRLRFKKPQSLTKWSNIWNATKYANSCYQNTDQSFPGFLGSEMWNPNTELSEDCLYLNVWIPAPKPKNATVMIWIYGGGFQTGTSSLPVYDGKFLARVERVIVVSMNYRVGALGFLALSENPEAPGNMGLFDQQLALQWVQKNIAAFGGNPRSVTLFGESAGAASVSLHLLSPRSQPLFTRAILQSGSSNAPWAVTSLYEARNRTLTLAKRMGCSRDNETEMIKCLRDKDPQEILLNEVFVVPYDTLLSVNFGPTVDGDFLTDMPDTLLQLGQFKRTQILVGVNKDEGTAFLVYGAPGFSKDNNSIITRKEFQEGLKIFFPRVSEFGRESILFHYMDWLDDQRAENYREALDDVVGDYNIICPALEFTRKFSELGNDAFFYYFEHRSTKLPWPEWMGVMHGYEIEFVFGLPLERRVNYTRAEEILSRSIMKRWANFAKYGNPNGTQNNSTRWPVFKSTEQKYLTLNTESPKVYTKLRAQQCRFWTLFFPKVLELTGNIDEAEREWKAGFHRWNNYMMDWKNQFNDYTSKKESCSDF
Procedure, shortened: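 Modified Ellman assay with equine serum BuChE (enzyme stock 2.0 units/mL), run the same way as the AChE assay. Phosphate buffer pH 8.0 with DTNB (0.01 M stock). Inhibitor incubated 15 min with enzyme, buffer and DTNB before substrate was added. Absorbance rise at 412 nm read over 1 min at 37 °C. IC50 given as mean ± SEM of three experiments.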

[2] = Selectivity ratio of IC50 for equine serum BuChE to IC50 for electric eel AChE
Procedure, shortened: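 Modified Ellman assays with electric eel AChE and equine serum BuChE (enzyme stocks 2.0 units/mL). AChE substrate was acetylthiocholine chloride (0.01 M stock), in phosphate buffer pH 8.0 with DTNB (0.01 M stock), after 15 min inhibitor preincubation. A412 read over 1 min at 37 °C. IC50s are means ± SEM of three experiments; ratio = IC50(BuChE)/IC50(AChE).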

Acetylcholinesterase [3] = target: T1, Acetylcholinesterase; test: Inhibition of electric eel AChE by LB plot

T1 sequence (O42275 whole entry): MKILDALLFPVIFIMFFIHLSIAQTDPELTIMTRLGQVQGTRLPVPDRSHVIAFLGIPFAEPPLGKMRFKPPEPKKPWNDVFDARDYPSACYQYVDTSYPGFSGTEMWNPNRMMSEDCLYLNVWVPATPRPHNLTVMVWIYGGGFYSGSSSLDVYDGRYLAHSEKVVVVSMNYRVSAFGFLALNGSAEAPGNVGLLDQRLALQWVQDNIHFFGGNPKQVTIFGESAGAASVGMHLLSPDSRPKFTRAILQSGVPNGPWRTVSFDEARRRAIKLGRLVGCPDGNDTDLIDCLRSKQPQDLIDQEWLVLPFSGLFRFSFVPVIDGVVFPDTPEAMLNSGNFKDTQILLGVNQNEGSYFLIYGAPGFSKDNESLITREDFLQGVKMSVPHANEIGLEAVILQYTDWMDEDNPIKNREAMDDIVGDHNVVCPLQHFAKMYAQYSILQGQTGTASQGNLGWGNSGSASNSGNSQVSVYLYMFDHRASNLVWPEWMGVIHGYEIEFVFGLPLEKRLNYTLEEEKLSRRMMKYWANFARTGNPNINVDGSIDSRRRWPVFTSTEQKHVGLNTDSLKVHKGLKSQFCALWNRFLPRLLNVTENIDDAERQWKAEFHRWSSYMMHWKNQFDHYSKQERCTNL

| Compound | IC50 (Acetylcholinesterase [1]) [µM] | IC50 (Cholinesterase) [µM] | Ratio IC50 [2] | Ki (Acetylcholinesterase [3]) [µM] |
| --- | --- | --- | --- | --- |
| C[N+]1(CCNC(=O)c2cnc3c4c(cccc24)-c2ccccc2C3=O)CCCCC1 | 0.35 | 6.76 | 16 | – |
| Nc1ccc2c(c1)C(=O)c1cccc3ccnc-2c13 | – | > 100 | – | 3.86 |
| CC[N+](C)(CC)CCCNC(=O)c1cnc2c3c(cccc13)-c1ccccc1C2=O | 0.65 | 9.72 | 15 | – |
| C[N+]1(CCC(=O)Nc2ccc3c(c2)C(=O)c2cccc4ccnc-3c24)CCCCC1 | 0.00048 | 0.6 | 1250 | 0.00031 |
| O=C(NCCCO)c1cnc2c3c(cccc13)-c1ccccc1C2=O | 12.2 | 53.3 | 4 | – |
| O=C1c2ccccc2-c2cccc3ccnc1c23 | 10.6 | 4.01 | 0.4 | 14.6 |
| CC[N+](C)(CC)CCNC(=O)c1cnc2c3c(cccc13)-c1ccccc1C2=O | 1.71 | 8.14 | 5 | – |
| C[N+]1(CCCNC(=O)c2cnc3c4c(cccc24)-c2ccccc2C3=O)CCCCC1 | 0.11 | 6.24 | 57 | 0.11 |
| C[N+](C)(C)CCNC(=O)c1cnc2c3c(cccc13)-c1ccccc1C2=O | 3.32 | 5.03 | 1 | – |
| C[N+]1(CCCNC(=O)c2cnc3c4c(cccc24)-c2ccccc2C3=O)CCOCC1 | 1.05 | 4.75 | 4 | – |
| O=C(NCCO)c1cnc2c3c(cccc13)-c1ccccc1C2=O | 18 | 68.7 | 4 | – |
| C[N+](C)(C)CCC(=O)Nc1ccc2c(c1)C(=O)c1cccc3ccnc-2c13 | – | 2.82 | 590 | – |
| CC[N+](C)(CC)CCC(=O)Nc1ccc2c(c1)C(=O)c1cccc3ccnc-2c13 | 0.00262 | 5.19 | 1980 | – |
| C[N+]1(CCNC(=O)c2cnc3c4c(cccc24)-c2ccccc2C3=O)CCOCC1 | 1.24 | 11.7 | 9 | – |
| C[N+](C)(C)CCCNC(=O)c1cnc2c3c(cccc13)-c1ccccc1C2=O | 3.16 | 2.71 | 1 | – |
